# Most compounds without a hit are left out; they make up all but 0.99% or so of the library.
# STK33 kinase inh: inhibitors of purified STK33 kinase, primary screen, biochemical, ADP-Glo luminescence, homogeneous, cell-free. MBP phosphorylation. 0.073% of 320,000 active. inhibition, % at 10 µM. Serine/threonine-protein kinase 33 (Homo sapiens), Q9BYT3;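 active = inhibition at or above 25%, using the most active replicate where run in duplicate; inactive = inhibition below 25%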
# AI-2 QS mod: Vibrio harveyi AI-2 quorum sensing modulators, primary screen, JMH597 strain, luminescence/OD600 ratio; 0.4% of 300,000 active; Vibrio harveyi JMH597 AI-2 luminescence/OD600 ratio, 9 h; stronger effect = lower value; strain lacks LuxN and CqsS sensors; 0 = neutral-control median; AID 2094, 2009; activity change, % at 7.5 µM; in the data active = activity change below about -75%, passing the limit was not always enough; inconclusive = no clear call, values can overlap the other calls;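 also: luminescence divided by OD600 gain over 9 h not by final OD600 alone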
# GSK3beta inhib: human GSK3beta kinase inhibitors, primary screen, biochemical, cell-free homogeneous, HTS | GST-GSK3beta kinase, ADP-Glo luminescence, 60 min; stronger effect = lower value | activity score (negative = inhibition), % at 10 µM | 0.038% of 300,000 active | AID 2097, 2009;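 active = more than half of replicate wells score below -50%, meaning over 50% inhibition versus plate controls; inconclusive = some replicates but at most half score below -50%; inactive = no replicate scores below -50%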;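 also: 0% = median DMSO wells and -100% = median GW8510 positive control wells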
# Target sequence (P49841 whole entry, looked up): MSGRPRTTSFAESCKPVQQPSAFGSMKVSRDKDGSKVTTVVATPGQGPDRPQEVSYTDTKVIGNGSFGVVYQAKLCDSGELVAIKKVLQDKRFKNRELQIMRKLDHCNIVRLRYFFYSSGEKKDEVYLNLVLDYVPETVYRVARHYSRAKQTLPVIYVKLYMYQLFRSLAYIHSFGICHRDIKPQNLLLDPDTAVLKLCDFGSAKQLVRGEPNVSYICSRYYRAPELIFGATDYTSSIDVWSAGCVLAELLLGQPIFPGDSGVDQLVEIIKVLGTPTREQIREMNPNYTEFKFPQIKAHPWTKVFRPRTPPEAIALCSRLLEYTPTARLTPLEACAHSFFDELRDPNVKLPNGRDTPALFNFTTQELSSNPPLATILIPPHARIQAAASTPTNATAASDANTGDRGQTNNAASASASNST
#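 test system = GST-tagged human GSK3beta kinase, cell-free | reagent = 25 µM ATP with peptide substrate | dosing = one dose of 10 µM per compound | schedule = 60 min reaction, RT | detection = luminescent ADP-Glo measurement of ADP formed | control set = DMSO neutral wells and GW8510 at 20 µM as positive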
# GSK3A inh: blockers of GSK3A enzyme activity – biochemical, luminescence, cell-free homogeneous, HTS, primary screen; inhibition, % at 10 µM; AID 2650, 2010; 0.1% of 320,000 active; GSK-3 alpha kinase, ADP-Glo luminescence, 60 min;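 active = more than half of replicates show inhibition above 20%; inconclusive = some but at most half of replicates above 20% inhibition; inactive = no replicate shows inhibition above 20%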;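 also: GST-tagged GSK-3 alpha with peptide substrate and 25 µM ATP; 0% = DMSO neutral wells and 100% = GW8510 positive control wells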
# Dyrk1A ADPGlo: rat Dyrk1A kinase inhibitors, primary screen, biochemical, single point, plate reader; ADP-Glo luminescence, NFATc1 peptide; 0.43% of 310,000 active; inhibition, % at 12.5 µM; Dual specificity tyrosine-phosphorylation-regulated kinase 1A (Rattus norvegicus), Q63470; in the data active = inhibition above about 50%;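 also: plate controls were vehicle with enzyme for no effect and no enzyme for full effect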
# Rce1 inhib: yeast Rce1p protease inhibitors, primary screen, biochemical, fluorescence, cell-free homogeneous; CAAX prenyl protease 2 (Saccharomyces cerevisiae (strain ATCC 204508 / S288c)), Q03530; yeast membranes, quenched prenylated peptide cleavage fluorescence; calls only; 0.27% of 290,000 active;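 active = fall in fluorescence gain of 50% or more versus controls, with final raw signal at or below 3038400; inconclusive = same 50% fall but final raw signal above 3038400; inactive = fall in fluorescence gain under 50%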;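 also: plate controls were neutral control wells for no effect and wells lacking membranes for full effect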
# Target sequence (Q03530 whole entry, looked up): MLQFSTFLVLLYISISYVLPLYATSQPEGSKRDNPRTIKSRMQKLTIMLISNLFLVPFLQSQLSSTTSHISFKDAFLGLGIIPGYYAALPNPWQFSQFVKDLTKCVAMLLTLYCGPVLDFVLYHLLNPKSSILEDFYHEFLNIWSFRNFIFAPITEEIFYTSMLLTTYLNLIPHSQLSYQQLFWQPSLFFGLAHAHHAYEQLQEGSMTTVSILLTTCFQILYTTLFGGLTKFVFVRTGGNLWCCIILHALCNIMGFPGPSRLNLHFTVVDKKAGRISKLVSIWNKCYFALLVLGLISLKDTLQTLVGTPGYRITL
# JMH597 growth rt: Vibrio harveyi growth inhibition, confirmation, counter-screen for AI-2 quorum sensing project, JMH597 strain, OD600 absorbance. growth inhibition, % at 7.5 µM. shares compounds with AI-2 QS mod. 9 h; lacks LuxN and CqsS sensors. 1% of 750 active. AID 2726, 2010;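 active = every replicate shows growth inhibition above 50%; inconclusive = at least half, but not all, replicates pass that cutoff; inactive = fewer than half of replicates pass it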
# BB721 lum counter: luminescence inhibition in constitutive-on V. harveyi, confirmation, counter-screen for LuxS inhibitor project, strain BB721, luminescence readout; shares compounds with AI-2 QS mod; Vibrio harveyi BB721 luminescence, 9 h; inhibition, % at 7.5 µM; 95% of 750 active;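 active = inhibition above about 80% in every replicate, not just on average, limit read from the data; inconclusive = at least half of replicates past the limit, but not all; inactive = fewer than half of replicates past the limit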
# BB721 growth: growth inhibition of V. harveyi BB721, confirmation, cytotoxicity control for AI-2 quorum sensing inhibitors, strain BB721, absorbance OD600; shares compounds with AI-2 QS mod; Vibrio harveyi BB721 growth, 9 h; growth inhibition, % at 7.5 µM; 3% of 750 active; AID 2728, 2010;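 active = every replicate shows growth inhibition above 50%; inconclusive = at least half but not all replicates above 50% inhibition; inactive = under half of replicates above 50% inhibition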
# AI-2 QS JMH597: Vibrio harveyi AI-2 signaling luminescence modulation – JMH597 strain, confirmation; 97% of 750 active; Vibrio harveyi JMH597 AI-2 quorum sensing luminescence, 9 h; luxN and CqsS knockout, AI-2 only; inhibition, % at 7.5 µM; shares compounds with AI-2 QS mod;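 active = every replicate shows more than 75% inhibition of signal versus neutral control wells; inconclusive = half to three quarters of replicates exceed 75% inhibition; inactive = fewer than half of replicates exceed 75% inhibition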
# * = called active by the depositor; i = inactive; ? = inconclusive; nt = no result shown.
SMILES,STK33 kinase inh,AI-2 QS mod,GSK3beta inhib,GSK3A inh,Dyrk1A ADPGlo,Rce1 inhib,JMH597 growth rt,BB721 lum counter,BB721 growth,AI-2 QS JMH597
COc1ccc(CC(=O)O/N=C(\N)c2ccccn2)cc1OC,1.9,12.9,2.3,-1.4,-2.4,i,nt,nt,nt,nt
COc1ccc(CN2CCN(Cc3ccccc3F)CC2)cc1OC,-1.5,17.2,-4.3,-5.7,nt,i,nt,nt,nt,nt
Cc1ccc(OCC(=O)Nc2ccc(S(=O)(=O)N3CCCC3)cc2)cc1,-0.2,?,0.5,-1.1,-7.2,i,46.2,92.2*,28.8,98.6*
COc1ccc(-c2cc(=O)[nH]c(=O)[nH]2)cc1,1.1,1.9,1.2,7.2,29.2,i,nt,nt,nt,nt
COc1ccc(CC(=O)NCc2nnc(SCC(=O)Nc3ccccc3)n2C)cc1,-1.2,18.0,1.4,0.3,5.0,i,nt,nt,nt,nt
COc1ccccc1N1CCN(C(=O)c2cccc(N3C(=O)NC4CC3(C)Oc3c(OC)cccc34)c2)CC1 (stereo not drawn),3.1,-82.8*,nt,-1.1,-1.0,i,-7.3,-5.4,-13.5,6.1
CN(C)S(=O)(=O)c1ccc(C(=O)OCC(=O)c2ccc3c(c2)NC(=O)CO3)cc1,-1.0,-94.6*,-7.6,-0.4,4.8,i,-10.3,?,-8.2,84.8*
COc1ccc(CNC(=O)Oc2ccccc2)cc1Cl,-0.1,-80.4*,-7.8,-1.4,-7.9,i,14.4,96.5*,36.2,97.4*
COC(=O)c1cccc(NC(=O)CN2C(=O)c3ccccc3C2=O)c1,1.6,-97.0*,-1.6,-0.7,nt,i,0.3,99.5*,-5.4,99.7*
O=C(c1cc2cc(Cl)ccc2[nH]1)N1CCN(C(=O)c2ccco2)CC1,2.0,-94.5*,-2.5,0.5,-4.4,i,15.4,97.0*,15.1,98.1*
COc1ccc(OCC(=O)Nc2ccc(S(=O)(=O)N3CCCC3)cc2)cc1,-2.0,?,3.9,1.4,12.8,i,23.8,94.9*,28.1,99.1*
CNc1nc(SC)nc2ccsc12,2.0,16.8,0.1,0.3,10.4,i,nt,nt,nt,nt
CCCc1nc2c([nH]1)c(=O)n(C)c(=O)n2C,0.4,12.1,0.4,8.5,5.6,i,nt,nt,nt,nt
CN(C)C(=O)COc1ncnc2sc(-c3ccccc3)cc12,-0.2,-84.1*,-1.6,-3.7,17.5,i,15.0,94.1*,13.1,97.0*
Cc1ccc(NC(=O)C2CCN(S(=O)(=O)c3cccnc3)CC2)cc1C,0.7,-88.8*,1.5,2.4,-4.0,i,19.5,94.7*,17.8,96.2*
O=C(c1ccc(-n2cccn2)cc1)N1CCc2c([nH]c3ccccc23)C1c1ccccn1 (stereo not drawn),-0.5,1.8,-2.1,-1.8,4.8,i,nt,nt,nt,nt
CCc1cc(Cn2nc(-c3ccccc3)cc2C(=O)NCc2ccccc2OC)on1,0.1,27.3,0.0,-3.6,-2.4,i,nt,nt,nt,nt
O=C(Cn1c(=O)sc2ccccc21)Nc1ccc(S(=O)(=O)N2CCCC2)cc1,-0.9,-96.7*,2.2,-0.3,-0.7,i,15.2,99.4*,2.1,99.4*
COc1cccc(CSc2nnc(-c3ccc(F)cc3)o2)c1,0.3,-91.2*,-0.7,-0.4,-1.1,i,30.5,96.3*,4.9,97.5*
O=C(NCCc1ccco1)c1cc(COc2cccc(C(F)(F)F)c2)on1,1.3,-84.2*,-3.2,-0.5,6.9,nt,30.9,82.3*,-194.7,92.3*
Cc1ccc(S(=O)(=O)N2CCN(C(=O)COC(=O)CCCOc3ccccc3)CC2)c(C)c1,-2.5,nt,nt,-20.8,nt,nt,nt,nt,nt,nt
COc1cccc(Oc2cn[nH]c2-c2ccc(O)cc2O)c1,6.7,-83.9*,-9.6,6.9,19.7,i,?,97.6*,?,98.9*
O=C(O)c1cccc2c1-c1ccccc1/C2=N\Nc1ccccc1,-1.8,32.8,1.2,-1.0,7.2,i,nt,nt,nt,nt
CCN(CC)CCNc1ccc(C)c2sc3ccc(O)cc3c(=O)c12,nt,nt,nt,nt,39.9,nt,nt,nt,nt,nt
Cc1ccc(OCc2cc(C(=O)N(C)Cc3cc(C4CC4)n[nH]3)no2)cc1C,0.2,-81.2*,0.9,0.0,1.8,i,25.0,84.5*,36.0,89.6*
SMILES,STK33 kinase inh,AI-2 QS mod,GSK3beta inhib,GSK3A inh,Dyrk1A ADPGlo,Rce1 inhib,JMH597 growth rt,BB721 lum counter,BB721 growth,AI-2 QS JMH597
O=C(CNC(=O)c1ccncc1)N/N=C/c1ccc(Br)cc1,-1.1,?,0.9,0.7,-3.5,i,3.4,94.7*,10.5,94.5*
c1ccc(CSc2nnc(-c3ccncc3)o2)cc1,0.0,-87.8*,0.7,66.8*,25.5,nt,-16.4,94.8*,-26.2,96.2*
O=C(NCc1cccnc1)C1CCN(S(=O)(=O)c2cccnc2)CC1,-1.3,-3.5,1.6,-2.0,nt,i,nt,nt,nt,nt
COCCCNc1nc(N)c([N+](=O)[O-])c(Nc2cc(OC)ccc2OC)n1,-1.5,10.7,1.5,11.2,1.0,i,nt,nt,nt,nt
CNC(=O)CN1C(=O)c2cccc3cccc1c23,-0.3,20.3,1.9,nt,4.2,i,nt,nt,nt,nt
O=C(COC(=O)C1CC1)Nc1ccc(Oc2ccccc2)cc1,-2.1,-81.6*,1.9,1.4,-1.9,i,17.1,89.2*,-1.5,93.9*
CCn1cnc2scc(-c3ccc(OC)cc3)c2c1=O,1.2,10.8,2.3,-1.7,42.2,i,nt,nt,nt,nt
CC(=O)Nc1ccc(NC(=O)CCC(=O)OCC(=O)c2ccc(F)cc2)cc1,-1.6,16.4,3.0,-2.3,nt,i,nt,nt,nt,nt
O=C(CNC(=O)c1ccco1)Nc1ccc(S(=O)(=O)N2CCCC2)cc1,-0.8,-94.0*,2.9,-0.9,-1.2,i,22.7,98.1*,-155.8,98.8*

# From PubChem BioAssay
